Measurements reported in ChEMBL document CHEMBL1144684, “Evaluation of a series of naphthamides as potent, orally active vascular endothelial growth factor receptor-2 tyrosine kinase inhibitors” (J Med Chem, 2008).
Values after ≈ are worked out from the molar mass of the structure shown. Active and inactive are the calls of the source. No cut-off for these calls is given here.

Assays:
[1] = target: Tyrosine-protein kinase Lck (Homo sapiens, UniProt P06239); assay: Inhibition of Lck
[2] = tested on: HUVEC; assay: Selectivity of IC50 for VEGF-induced proliferation over IC50 for bFGF-induced proliferation of HUVEC; assay type: functional, Homo sapiens
How it was run: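 HUVECs were seeded at 3000 cells/well in DMEM/10% FBS with pen/strep and cultured for 22 h. They were preincubated 2 h with serially diluted compound, then stimulated with 50 ng/mL VEGF or 20 ng/mL bFGF for 72 h at 37 °C, 5% CO2. Cells were washed, frozen at -70 °C and stained with CyQuant. IC50s came from a four-parameter logistic fit, averaged over ≥2 experiments; the VEGF IC50 was compared against the bFGF IC50.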

[3] = target: Angiopoietin-1 receptor (Homo sapiens, UniProt Q02763); assay: Inhibition of Tie2
[4] = target: Vascular endothelial growth factor receptor 2 (Homo sapiens, UniProt P35968)
[5] = tested on: HUVEC; assay: Inhibition of bFGF-induced proliferation of HUVEC; assay type: functional, cell-based; conditions: Homo sapiens
How it was run: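 HUVEC seeded at 3000/well in DMEM with 10% FBS, 22 h; 2 h preincubation with serial compound dilutions, then 50 ng/mL VEGF or 20 ng/mL bFGF for 72 h at 37 °C. Freeze–thaw, CyQuant DNA dye read-out; IC50 by four-parameter logistic fit, averaged over ≥2 experiments.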

[6] = target: Hepatocyte growth factor receptor (Homo sapiens, UniProt P08581); assay: Inhibition of c-Met
[7] = tested on: HUVEC; assay: Inhibition of VEGF-induced proliferation of HUVEC; assay type: functional, cell-based; conditions: Homo sapiens
[8] = target: T1, Aurora kinase A (Homo sapiens, UniProt O14965); assay: Inhibition of Aurora A
T1 sequence (O14965 whole entry): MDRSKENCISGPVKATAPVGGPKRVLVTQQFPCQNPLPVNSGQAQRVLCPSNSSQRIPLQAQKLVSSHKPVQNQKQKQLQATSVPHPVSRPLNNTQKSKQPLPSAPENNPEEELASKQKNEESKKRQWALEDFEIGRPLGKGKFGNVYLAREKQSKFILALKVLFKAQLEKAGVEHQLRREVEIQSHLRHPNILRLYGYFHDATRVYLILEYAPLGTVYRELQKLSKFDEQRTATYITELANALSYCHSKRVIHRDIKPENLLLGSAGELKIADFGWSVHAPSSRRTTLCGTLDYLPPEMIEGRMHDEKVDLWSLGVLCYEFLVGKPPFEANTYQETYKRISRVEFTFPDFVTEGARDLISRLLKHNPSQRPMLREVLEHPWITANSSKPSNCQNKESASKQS

[9] = Aqueous solubility in 0.01 N Hcl; assay type: physicochemical
[10] = target: Vascular endothelial growth factor receptor 3 (Homo sapiens) (UniProt P35916); assay: Inhibition of human VEGFR3
[11] = target: Aurora kinase B (Homo sapiens, UniProt Q96GD4); assay: Inhibition of Aurora B
[12] = Intrinsic clearance in human liver microsomes at 1 uM; assay type: ADME, Microsome; conditions: read-out: Stability
How it was run: (§1)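 Human or rat liver microsomes (0.25 mg protein/mL) with 1 mM NADPH, 2 mM MgCl2 in 50 mM potassium phosphate pH 7.4 at 37 °C; compound 1 µM final. Sampled 0–40 min into acetonitrile, LC-MS/MS; ln % remaining vs time slope gives T1/2; CLint = (0.693/T1/2)/0.25 mg/mL.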

[13] = Tmax in Sprague-Dawley rat at 2 mg/kg, po; assay type: ADME, organism-based; parameters: dose 2 mg/kg, route oral; conditions: in vivo
How it was run: (§2)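 Male Sprague–Dawley rats dosed iv at 0.5 mg/kg as DMSO solution or po at 2 mg/kg as suspension in 100% OraPlus. Serial jugular blood, plasma LC-MS/MS quantitation, noncompartmental analysis.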

[14] = Clearance in Sprague-Dawley rat at 0.5 mg/kg, iv; assay type: ADME, organism-based; parameters: dose 0.5 mg/kg, route intravenous; conditions: in vivo
How it was run: (§3)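 Male Sprague–Dawley rats dosed iv via femoral vein as DMSO solution (1 or 0.5 mg/kg) or po by gavage as OraPlus suspension (pH 2.0–2.2 with methanesulfonic acid; 10 or 2 mg/kg). Serial jugular blood over 12–24 h; plasma acetonitrile precipitation, LC-MS/MS (MRM) with internal standard; noncompartmental parameters.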

[15] = Intrinsic clearance in rat liver microsomes at 1 uM; assay type: ADME, Microsome; conditions: read-out: Stability; how it was run: as §1
[16] = AUC (0 to infinity) in Sprague-Dawley rat at 2 mg/kg, po; assay type: ADME, organism-based; parameters: time infinity, dose 2 mg/kg, route oral; conditions: plasma; how it was run: as §3
[17] = Volume of distribution at steady state in Sprague-Dawley rat at 0.5 mg/kg, iv; assay type: ADME, organism-based; parameters: dose 0.5 mg/kg, route intravenous; conditions: in vivo, read-out: Vdss; how it was run: as §2
[18] = Cmax in Sprague-Dawley rat at 2 mg/kg, po; assay type: ADME, organism-based; parameters: dose 2 mg/kg, route oral; conditions: in vivo; how it was run: as §3
[19] = Oral bioavailability in Sprague-Dawley rat at 2 mg/kg; assay type: ADME, organism-based; conditions: in vivo; how it was run: as §2
[20] = Half life in Sprague-Dawley rat at 0.5 mg/kg, iv; assay type: ADME, organism-based; parameters: dose 0.5 mg/kg, route intravenous; conditions: in vivo; how it was run: as §3

Tyrosine-protein kinase Lck, sequence (P06239 whole entry): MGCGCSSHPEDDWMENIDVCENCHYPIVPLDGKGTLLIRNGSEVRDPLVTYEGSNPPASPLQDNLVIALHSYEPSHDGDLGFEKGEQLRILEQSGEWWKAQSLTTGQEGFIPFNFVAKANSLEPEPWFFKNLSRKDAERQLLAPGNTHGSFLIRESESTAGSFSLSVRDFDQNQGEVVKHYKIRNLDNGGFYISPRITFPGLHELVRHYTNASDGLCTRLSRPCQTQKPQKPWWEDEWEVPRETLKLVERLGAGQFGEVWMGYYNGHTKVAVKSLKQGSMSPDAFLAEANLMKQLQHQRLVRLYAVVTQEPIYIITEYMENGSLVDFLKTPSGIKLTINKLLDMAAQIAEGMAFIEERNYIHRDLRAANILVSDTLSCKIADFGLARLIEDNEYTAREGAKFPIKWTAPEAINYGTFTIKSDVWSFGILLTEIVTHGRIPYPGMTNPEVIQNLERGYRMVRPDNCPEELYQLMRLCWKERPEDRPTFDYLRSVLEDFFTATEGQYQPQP
Aurora kinase B, sequence (Q96GD4 whole entry): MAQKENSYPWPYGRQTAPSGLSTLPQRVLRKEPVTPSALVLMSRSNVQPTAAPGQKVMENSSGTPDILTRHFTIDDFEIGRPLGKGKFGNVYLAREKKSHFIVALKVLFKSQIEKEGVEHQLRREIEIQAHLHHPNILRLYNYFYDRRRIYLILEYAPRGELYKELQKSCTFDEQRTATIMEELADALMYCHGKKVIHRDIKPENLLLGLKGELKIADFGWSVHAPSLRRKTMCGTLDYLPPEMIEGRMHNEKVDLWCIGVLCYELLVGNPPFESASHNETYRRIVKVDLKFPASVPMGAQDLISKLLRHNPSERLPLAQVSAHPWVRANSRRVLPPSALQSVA
Angiopoietin-1 receptor, sequence (Q02763 whole entry): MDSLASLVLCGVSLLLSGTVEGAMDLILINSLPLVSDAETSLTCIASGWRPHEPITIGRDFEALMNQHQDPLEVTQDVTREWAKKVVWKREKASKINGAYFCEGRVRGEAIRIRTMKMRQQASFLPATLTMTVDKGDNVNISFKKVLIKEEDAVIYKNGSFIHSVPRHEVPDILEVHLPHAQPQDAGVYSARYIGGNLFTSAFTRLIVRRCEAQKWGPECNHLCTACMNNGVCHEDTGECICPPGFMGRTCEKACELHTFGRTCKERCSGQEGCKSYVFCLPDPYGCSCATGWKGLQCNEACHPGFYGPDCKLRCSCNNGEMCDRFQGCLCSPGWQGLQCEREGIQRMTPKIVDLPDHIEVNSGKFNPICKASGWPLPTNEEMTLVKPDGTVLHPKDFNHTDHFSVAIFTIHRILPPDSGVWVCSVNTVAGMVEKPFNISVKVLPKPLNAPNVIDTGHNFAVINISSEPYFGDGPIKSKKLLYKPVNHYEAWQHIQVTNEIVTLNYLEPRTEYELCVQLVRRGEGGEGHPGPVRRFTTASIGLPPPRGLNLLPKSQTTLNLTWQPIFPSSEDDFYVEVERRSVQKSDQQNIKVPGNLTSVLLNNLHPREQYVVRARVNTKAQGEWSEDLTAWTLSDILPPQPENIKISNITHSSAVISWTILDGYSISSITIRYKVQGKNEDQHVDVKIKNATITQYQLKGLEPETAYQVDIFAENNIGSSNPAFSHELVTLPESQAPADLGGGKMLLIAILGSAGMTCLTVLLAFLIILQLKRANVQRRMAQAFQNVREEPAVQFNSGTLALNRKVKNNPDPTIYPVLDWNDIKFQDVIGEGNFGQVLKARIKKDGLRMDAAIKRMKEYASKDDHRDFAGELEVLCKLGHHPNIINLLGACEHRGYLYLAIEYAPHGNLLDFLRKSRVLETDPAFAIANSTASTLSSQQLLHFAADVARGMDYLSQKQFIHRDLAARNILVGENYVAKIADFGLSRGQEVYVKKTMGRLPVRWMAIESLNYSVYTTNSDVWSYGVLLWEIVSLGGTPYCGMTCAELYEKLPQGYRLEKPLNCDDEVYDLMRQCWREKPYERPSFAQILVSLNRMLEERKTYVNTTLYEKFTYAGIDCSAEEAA
Hepatocyte growth factor receptor, sequence (P08581 whole entry): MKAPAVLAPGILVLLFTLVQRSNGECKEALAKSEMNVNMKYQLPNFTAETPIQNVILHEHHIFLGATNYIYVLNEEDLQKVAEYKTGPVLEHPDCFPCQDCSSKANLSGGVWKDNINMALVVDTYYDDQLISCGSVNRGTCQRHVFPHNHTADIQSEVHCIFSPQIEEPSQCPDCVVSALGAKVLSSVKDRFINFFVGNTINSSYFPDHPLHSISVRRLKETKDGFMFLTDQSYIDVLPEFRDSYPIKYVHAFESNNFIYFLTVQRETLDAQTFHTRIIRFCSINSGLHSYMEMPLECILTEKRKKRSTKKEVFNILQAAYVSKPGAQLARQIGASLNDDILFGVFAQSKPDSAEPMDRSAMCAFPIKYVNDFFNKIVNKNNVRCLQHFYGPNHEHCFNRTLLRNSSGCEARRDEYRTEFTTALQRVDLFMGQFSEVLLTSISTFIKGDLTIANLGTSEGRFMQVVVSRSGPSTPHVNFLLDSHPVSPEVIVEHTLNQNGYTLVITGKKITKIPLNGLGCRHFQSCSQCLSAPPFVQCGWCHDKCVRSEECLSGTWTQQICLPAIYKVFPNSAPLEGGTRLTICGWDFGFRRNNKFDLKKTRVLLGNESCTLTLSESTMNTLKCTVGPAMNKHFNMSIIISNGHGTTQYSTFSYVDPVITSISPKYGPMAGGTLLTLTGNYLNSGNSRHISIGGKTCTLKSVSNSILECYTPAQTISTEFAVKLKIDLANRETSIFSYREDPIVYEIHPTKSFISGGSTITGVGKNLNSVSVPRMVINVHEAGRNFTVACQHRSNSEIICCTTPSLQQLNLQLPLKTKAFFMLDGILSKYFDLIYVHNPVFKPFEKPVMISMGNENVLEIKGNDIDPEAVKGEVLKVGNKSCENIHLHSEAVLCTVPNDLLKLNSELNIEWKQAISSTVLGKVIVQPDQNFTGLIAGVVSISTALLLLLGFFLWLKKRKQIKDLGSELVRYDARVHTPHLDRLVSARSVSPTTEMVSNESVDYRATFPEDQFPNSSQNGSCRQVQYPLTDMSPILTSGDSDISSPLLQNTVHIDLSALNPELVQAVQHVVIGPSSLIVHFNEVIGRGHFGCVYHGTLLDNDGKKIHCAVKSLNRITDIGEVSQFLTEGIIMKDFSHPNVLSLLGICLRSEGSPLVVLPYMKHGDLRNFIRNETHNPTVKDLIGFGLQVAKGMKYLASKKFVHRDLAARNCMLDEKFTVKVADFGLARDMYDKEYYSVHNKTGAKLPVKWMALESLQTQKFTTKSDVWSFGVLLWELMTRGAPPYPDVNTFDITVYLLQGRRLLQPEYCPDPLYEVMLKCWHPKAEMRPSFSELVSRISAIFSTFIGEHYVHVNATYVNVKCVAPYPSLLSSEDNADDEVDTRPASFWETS
Vascular endothelial growth factor receptor 2, sequence (P35968 whole entry): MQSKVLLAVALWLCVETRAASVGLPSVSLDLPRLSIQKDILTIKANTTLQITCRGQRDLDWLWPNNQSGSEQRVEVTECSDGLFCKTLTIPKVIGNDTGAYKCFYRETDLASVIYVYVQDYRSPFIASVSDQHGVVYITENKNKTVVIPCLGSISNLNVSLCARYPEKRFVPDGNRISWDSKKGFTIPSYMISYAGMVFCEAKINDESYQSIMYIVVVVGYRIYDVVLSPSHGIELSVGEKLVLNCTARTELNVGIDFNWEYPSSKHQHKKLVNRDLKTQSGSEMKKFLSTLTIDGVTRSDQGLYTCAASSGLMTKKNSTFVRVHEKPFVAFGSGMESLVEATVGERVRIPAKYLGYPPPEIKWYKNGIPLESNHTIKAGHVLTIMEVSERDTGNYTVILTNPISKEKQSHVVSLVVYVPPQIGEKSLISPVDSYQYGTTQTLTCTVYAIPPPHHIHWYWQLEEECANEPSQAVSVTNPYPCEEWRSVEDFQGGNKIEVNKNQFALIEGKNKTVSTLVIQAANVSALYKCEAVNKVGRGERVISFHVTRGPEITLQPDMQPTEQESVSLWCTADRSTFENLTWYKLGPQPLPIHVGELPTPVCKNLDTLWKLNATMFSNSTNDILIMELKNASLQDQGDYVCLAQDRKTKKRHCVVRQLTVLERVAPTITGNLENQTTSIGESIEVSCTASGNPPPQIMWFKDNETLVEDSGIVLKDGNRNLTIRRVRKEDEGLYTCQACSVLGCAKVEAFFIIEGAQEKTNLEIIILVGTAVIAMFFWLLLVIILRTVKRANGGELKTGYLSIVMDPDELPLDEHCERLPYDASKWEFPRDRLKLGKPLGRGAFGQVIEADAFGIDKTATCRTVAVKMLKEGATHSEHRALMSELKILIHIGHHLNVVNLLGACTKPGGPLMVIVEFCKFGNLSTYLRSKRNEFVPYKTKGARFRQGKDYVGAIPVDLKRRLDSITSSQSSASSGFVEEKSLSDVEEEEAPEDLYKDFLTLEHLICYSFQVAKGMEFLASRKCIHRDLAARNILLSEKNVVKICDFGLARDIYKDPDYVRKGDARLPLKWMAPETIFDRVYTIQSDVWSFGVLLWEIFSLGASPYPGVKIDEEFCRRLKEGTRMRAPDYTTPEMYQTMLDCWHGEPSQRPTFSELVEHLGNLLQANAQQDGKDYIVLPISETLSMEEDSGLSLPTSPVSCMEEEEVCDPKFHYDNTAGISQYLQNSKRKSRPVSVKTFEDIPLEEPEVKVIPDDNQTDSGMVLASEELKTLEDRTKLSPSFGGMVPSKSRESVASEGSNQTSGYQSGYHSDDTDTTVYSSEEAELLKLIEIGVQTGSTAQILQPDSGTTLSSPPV

| SMILES | IC50 [1] [nM] | IC50 [3] [nM] | IC50 [4] [nM] | IC50 [6] [nM] | IC50 [8] [nM] | solubility [9] [µg/mL] | Activity [10] | IC50 [11] [nM] | microsomal CLint at 1 µM [12] [µL/min/mg] | Tmax [13] [min] | clearance [14] [mL/min/kg] | microsomal CLint at 1 µM [15] [µL/min/mg] | AUC(0-inf) [16] [ng·h/mL] | Vd [17] [L/kg] | Cmax [18] [ng/mL] | bioavailability [19] [%] | half-life [20] [min] | Selectivity ratio [2] | IC50 [5] [nM] | IC50 [7] [nM] |
| --- | --- | --- | --- | --- | --- | --- | --- | --- | --- | --- | --- | --- | --- | --- | --- | --- | --- | --- | --- | --- |
| COc1cc2nccc(Oc3ccc4c(C(=O)Nc5ccc(Cl)cc5)cccc4c3)c2cc1OC |  | 580 |  |  | 371 | 1.1 (≈ 2.27 µM) |  |  |  |  |  |  |  |  |  |  |  |  | 1140 | 7.6 |
| COc1cc2nccc(Oc3ccc4c(C(=O)NC(C)(C)C)cccc4c3)c2cc1OC | 4300 | 25000 | 1500 | 11000 | 3700 |  |  |  |  |  |  |  |  |  |  |  |  | >100 |  |  |
| COCCNC(=O)c1cccc2cc(Oc3ncnc4cc(OC)c(OC)cc34)ccc12 |  | 8300 | 314 | 20000 | 25000 |  | Active | 385 |  |  |  |  |  |  |  |  |  | >100 |  |  |
| COCCNC(=O)c1cccc2cc(Oc3ccnc4cc(OC)ccc34)ccc12 |  | 25000 | 28 | 20000 | 8300 |  |  |  |  |  |  |  |  |  |  |  |  | >100 |  | 20 |
| COc1ccc2c(Oc3ccc4c(C(=O)NC5CC5)cccc4c3)ccnc2c1 |  | 8300 | 0.45 | 20000 | 8300 |  |  |  |  |  |  |  |  |  |  |  |  | >100 |  | 3.4 |
| COc1ccc2c(Oc3ccc4c(C(N)=O)cccc4c3)ccnc2c1 |  | 25000 |  | 20000 | 8300 |  |  | 130 |  |  |  |  |  |  |  |  |  |  |  | 16 |
| COc1cc2nccc(Oc3ccc4c(C(=O)NCC(F)(F)F)cccc4c3)c2cc1OC | 25000 | 25000 | 3.8 | 20000 | 930 |  |  | 16 |  |  |  |  |  |  |  |  |  |  | 1140 | 24 |
| COc1cc2ncnc(Oc3ccc4c(C(N)=O)cccc4c3)c2cc1OC |  | 8300 |  | 20000 | 8300 |  |  | 680 |  |  |  |  |  |  |  |  |  |  |  | 16 |
| COc1cc2nccc(Oc3ccc4c(C(N)=O)cccc4c3)c2cc1C(N)=O |  | 5300 |  | 7400 | 6800 |  |  | 390 |  |  |  |  |  |  |  |  |  |  |  |  |
| COCCCNC(=O)c1cccc2cc(Oc3ccnc4cc(OC)c(OC)cc34)ccc12 | 1000 | 8300 | 4.2 |  | 3500 |  |  |  |  |  |  |  |  |  |  |  |  | >100 |  | 7.1 |
| COCCNC(=O)c1cccc2cc(Oc3ccnc4cc(OC)c(C(N)=O)cc34)ccc12 |  | 8300 | 22 | 6700 | 8300 |  |  | 233 | 4 | 18 | 50.8 | 95 | 164 | 0.751 | 61 | 12 | 18.6 | >100 |  | 0.8 |

Further lines, with some results ahead:

| IC50 [1] [nM] | IC50 [3] [nM] | IC50 [4] [nM] | IC50 [6] [nM] | IC50 [8] [nM] | solubility [9] [µg/mL] | Activity [10] | IC50 [11] [nM] | microsomal CLint at 1 µM [12] [µL/min/mg] | Tmax [13] [min] | clearance [14] [mL/min/kg] | microsomal CLint at 1 µM [15] [µL/min/mg] | AUC(0-inf) [16] [ng·h/mL] | Vd [17] [L/kg] | Cmax [18] [ng/mL] | bioavailability [19] [%] | half-life [20] [min] | SMILES | Selectivity ratio [2] | IC50 [5] [nM] | IC50 [7] [nM] |
| --- | --- | --- | --- | --- | --- | --- | --- | --- | --- | --- | --- | --- | --- | --- | --- | --- | --- | --- | --- | --- |
| 1300 | 1400 | 15 | 3200 | 620 |  |  |  |  |  |  |  |  |  |  |  |  | COc1cc2nccc(Oc3ccc4c(C(=O)NC5CCCC5)cccc4c3)c2cc1OC | >100 | 1140 | 6.6 |
| 1300 | 4300 |  |  | 1700 |  |  |  |  |  |  |  |  |  |  |  |  | CCCNC(=O)c1cccc2cc(Oc3ccnc4cc(OC)c(OC)cc34)ccc12 |  | 600 | 7.4 |
|  | 1800 | 0.37 | 20000 | 4400 |  |  | 185 | 12 | 40.2 | 8.47 | 16 | 900 | 0.379 | 715 | 39 | 75.6 | COc1cc2nccc(Oc3ccc4c(C(=O)NC5CC5)cccc4c3)c2cc1C(N)=O | >100 |  | 1.2 |
| 700 | 25000 |  | 20000 | 3600 |  |  | 110 |  |  |  |  |  |  |  |  |  | CNC(=O)c1cccc2cc(Oc3ccnc4cc(OC)c(OC)cc34)ccc12 |  | 46 | 0.45 |
| 1800 | 25000 | 5.9 | 20000 | 3600 |  |  | 190 |  |  |  |  |  |  |  |  |  | COc1cc2nccc(Oc3ccc4c(C(=O)NC(C)C)cccc4c3)c2cc1OC | >100 | 1140 | 4.4 |
| 1200 | 25000 | 1.3 | 20000 | 1500 |  |  | 46 |  |  |  |  |  |  |  |  |  | CCNC(=O)c1cccc2cc(Oc3ccnc4cc(OC)c(OC)cc34)ccc12 | >100 | 150 | 0.33 |
|  | 7400 | 2.9 | 20000 | 8300 |  |  | 360 |  |  |  |  |  |  |  |  |  | COc1cc2ncnc(Oc3ccc4c(C(=O)NC5CC5)cccc4c3)c2cc1OC | >100 |  | 7.3 |
| 1100 | 9400 | 11 | 5300 | 840 |  |  | 10 |  |  |  |  |  |  |  |  |  | COc1cc2nccc(Oc3ccc4c(C(=O)NCC5CC5)cccc4c3)c2cc1OC |  | 1140 | 22 |
| 2000 | 1100 |  | 5000 | 560 |  |  | 62 |  |  |  |  |  |  |  |  |  | COc1cc2nccc(Oc3ccc4c(C(=O)NC5(C)CC5)cccc4c3)c2cc1OC |  | 1140 | 70 |
| 1000 | 4000 | 1.3 | 7600 | 440 |  |  |  |  |  |  |  |  |  |  |  |  | COc1cc2nccc(Oc3ccc4c(C(=O)NC5CCC5)cccc4c3)c2cc1OC | >100 | 1140 | 6.8 |
